A selection: hits, their analogues and other compounds. The true share with any hit is near 4.7%.
AHR act – AHR activators, primary screen, cell-based, luminescence, luciferase reporter, human | Aryl hydrocarbon receptor (Homo sapiens), P35869 | 320,000 tested, 2.5% active | activation, % at 5 µM | AHR-responsive luciferase reporter cells; in the data active = activation above about 47%;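 note: 0% = vehicle wells and 100% = reference agonist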
MC4R antag cAMP – MC4R antagonists of cAMP signaling, primary screen, cell-based, TR-FRET, antagonist arm of biased-ligand search | 360,000 tested, 0.48% active | Melanocortin receptor 4 (Homo sapiens), P32245 | MC4R-expressing cells, MTII-stimulated cAMP, LANCE TR-FRET | inhibition, % at 6.5 µM;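 active = inhibition above its plate's cutoff, the mean of tested wells on that plate plus 3 SD, cut at about 29% in these data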;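 note: 0% = Melanotan II alone and 100% = Melanotan II plus saturating MCL0020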
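System: U2OS cells stably expressing human melanocortin 4 receptor (MC4R). Reagent: Melanotan II challenge after compound preincubation. Doses: 6.5 µM. Times: 30-min compound, 1-h challenge, 1-h detection, room temperature. Measured by: TR-FRET with Eu-cAMP and labeled anti-cAMP, 671 nm. Replicates: singlicate.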
FXN GAA850 act – FXN promoter activators, primary screen, cell-based, luciferase luminescence, HEK293 lucGAA850; 360,000 tested, 0.56% active; activation, % at 6 µM; HEK293 lucGAA850 FXN promoter luciferase reporter, 24 h; percent of 10 µM SAHA response; AID 540364, 2011;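 active = activation above the average of all compounds screened plus 3 SD, cutoff fixed separately per campaign, cut at about 7.5% in these data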;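 note: 0% = DMSO wells and 100% = 10 µM SAHA wells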
m5-HT2A agonist – mouse Htr2a agonists via beta-arrestin recruitment, primary screen, cell-based, luminescence; 5-hydroxytryptamine receptor 2A (Mus musculus), P35363; CHO-K1 mHTR2A beta-arrestin complementation; percent of 30 µM serotonin response; activation, % at 7.6 µM; 360,000 tested, 0.66% active; AID 624169, 2012;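 active = activation above a run cutoff, the mean activation of all tested compounds plus 3 SD, cut at about 14% in these data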;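 note: 0% = plate median of compound wells and 100% = 30 µM serotonin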
Target sequence (P35363 whole entry, looked up): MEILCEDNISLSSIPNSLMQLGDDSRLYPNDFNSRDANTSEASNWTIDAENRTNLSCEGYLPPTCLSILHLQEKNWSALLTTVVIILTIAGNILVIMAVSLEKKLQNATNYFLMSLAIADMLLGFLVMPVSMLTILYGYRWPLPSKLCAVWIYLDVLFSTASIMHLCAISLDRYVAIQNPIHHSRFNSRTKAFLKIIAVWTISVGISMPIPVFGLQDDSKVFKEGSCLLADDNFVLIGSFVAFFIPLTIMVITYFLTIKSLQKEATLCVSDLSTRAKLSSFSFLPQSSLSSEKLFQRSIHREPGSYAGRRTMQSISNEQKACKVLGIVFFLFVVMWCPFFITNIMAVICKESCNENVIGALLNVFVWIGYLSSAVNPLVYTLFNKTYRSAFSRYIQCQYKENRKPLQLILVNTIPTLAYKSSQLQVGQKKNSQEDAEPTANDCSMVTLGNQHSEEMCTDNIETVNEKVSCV
MC4R barr agon – MC4R agonists recruiting beta-arrestin, primary screen, cell-based, luminescence, agonist arm of biased-ligand search. 360,000 tested, 0.98% active. activation, % at 8.9 µM. U2OS MC4R beta-arrestin complementation; percent of melanotan II response, DMSO zero. Melanocortin receptor 4 (Homo sapiens), P32245;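 active = activation above a per-plate cutoff, the mean activation of sample wells on that plate plus 3 SD, cut at about 8% in these data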
MC4R barr conf – MC4R beta-arrestin agonists, retest, confirmation, cell-based, luminescence, U2OS | activation, % at 8.9 µM | U2OS MC4R beta-arrestin recruitment; scaled DMSO 0%, Melanotan II 100% | shares compounds with MC4R barr agon | 2,400 tested, 31% active | AID 602192, 2012;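 active = mean activation across replicates above the hit cutoff set in the earlier primary screen, cut at about 8% in these data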
MOR-DOR barr ag – agonists of MOR-DOR heterodimerization, counter-screen for MC4R biased agonist project, cell-based, luminescence. AID 602194, 2012. shares compounds with MC4R barr agon. activation, % at 9.2 µM. U2OS PathHunter beta-arrestin, beta-gal luminescence; percent of deltorphin B response, DMSO zero. 2,400 tested, 5.8% active;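 active = mean activation across replicates exceeds the hit threshold derived in the earlier primary screen, cut at about 18% in these data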;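 note: 100% = deltorphin B at 0.9 µM final and 0% = DMSO alone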
Starred values were filed as active, the others as inactive; . = no result shown.

SMILES	AHR act	MC4R antag cAMP	FXN GAA850 act	m5-HT2A agonist	MC4R barr agon	MC4R barr conf	MOR-DOR barr ag
CCn1c(O)c(/C=N/N=C/c2ccc(OC)cc2)c2cc(C3=NNC(=O)CC3)ccc21	2	13	0	3	18*	7	7
Cc1ccc(/C=C2/SC(=S)N(CCCC(=O)Nc3ccc(O)cc3)C2=O)cc1	.	0	-15	1	17*	7	8
CCOC(=O)c1c(S(=O)(=O)NCCc2ccccc2)c(C)n(C)c1C	2	2	2	9	-2	.	.
CCCc1ccc(Oc2coc3cc(OCC(=O)Nc4ccccc4C)ccc3c2=O)cc1	1	7	-2	1	22*	15*	7
CCOc1ccc(S(=O)(=O)N2CCCC(C(=O)NCC3CCCO3)C2)cc1 (stereo not drawn)	2	-1	-1	6	-1	.	.
O=C(Nc1ccc(F)cc1F)c1cc(-c2ccco2)on1	-8	-7	1	1	2	.	.
Cc1ccsc1-c1nc(-c2ccccc2)c(-c2ccccc2)[nH]1	28	0	0	3	10*	11*	5
COC(=O)c1oc2ccc(Br)cc2c1NC(=O)c1ccccc1	1	-9	0	-4	30*	16*	4
Clc1ccc(OCc2nn3c(-c4ccco4)nnc3s2)c(Cl)c1	-4	0	0	0	21*	1	7
Cc1ccc(C(=O)Nc2ncc(Cc3ccc(F)cc3)s2)o1	2	2	0	-2	-2	.	.
CCOC(=O)C1(C)CCCCN1C(=O)c1cccc(Cl)c1 (stereo not drawn)	.	11	-1	-3	-1	.	.
COC(=O)Cc1ccc(NC(=O)c2ccc3c(c2)C(=O)N(Cc2ccco2)C3=O)cc1	-4	11	0	0	5	.	.
CC1=NN(c2ccccc2)C(=O)C1N=Nc1ccccc1 (stereo not drawn)	29	9	3	-1	1	.	.
C=CCN1C(=O)c2cccc3c(N4CCCCC4)ccc(c23)C1=O	2	24	4	4	1	.	.
COc1cccc(/C=C2/SC(=S)N(CCCC(=O)Nc3ccc(O)cc3)C2=O)c1	-17	-4	-14	3	9.9*	20*	5
COP(=O)(OC)C(Nc1ccc(C)cc1)c1ccc(Br)cc1 (stereo not drawn)	.	27	0	-4	-2	.	.
Cc1ccc(-n2nc3c4c(cccc4c2=O)-c2ccccc2-3)cc1	17	8	1	-6	21*	10*	6
COc1ccccc1NC(=O)Nc1nc(C(N)Cc2ccc(Cl)cc2)cs1 (stereo not drawn)	.	7	2	0	13*	22*	10
CCOC(=O)C1=C(COC(=O)Cc2ccccc2[N+](=O)[O-])NC(=O)NC1C (stereo not drawn)	.	-7	3	0	1	.	.
COc1ccc(Cl)cc1NC(=O)c1c(-c2ccccc2)noc1C	11	-1	-1	3	27*	0	3
COc1cccc(-c2cnc3c(NC=O)cc(-c4ccc(OC)cc4OC)cn23)c1	.	-38	-1	3	14*	12*	2
CC(C)NC(=O)C1(C)CSCC(=O)N1CCCN1CCOCC1 (stereo not drawn)	.	.	.	0	.	.	.
O=C(Nc1ccccc1)c1ccc(OC(=O)c2ccccc2)cc1	-2	-2	2	-5	9.8*	5	2
CCCCC(=O)Nc1sc2c(c1C(=O)OCC)CCC(C=O)=C2Cl	1	15	1	0	10*	7	5
CCOC(=O)N1CCC(NC(=O)c2cc(-c3ccc(OC)cc3)nc3ccccc23)CC1	4	7	2	10	-1	.	.
SMILES	AHR act	MC4R antag cAMP	FXN GAA850 act	m5-HT2A agonist	MC4R barr agon	MC4R barr conf	MOR-DOR barr ag
O=C(CN1CCN(c2ccccc2)CC1)Nc1ccc(Oc2ccccc2)cc1	2	4	-2	8	19*	6	5
O=C(C[C@@H]1C[C@@H]2c3cc(NC(=O)C4CCOCC4)ccc3O[C@@H]2[C@H](CO)O1)NCc1ccccn1	.	4	-1	8	-1	.	.
COc1cccc(NC(=S)NNC(=O)c2ccccc2OC(F)F)c1	3	9	2	-6	-3	.	.
Clc1ccccc1-c1nnc2sc(-c3ccncc3)nn12	17	-16	1	-3	-1	.	.
Cc1ccccc1NC(=O)NC1(C(=O)N2CCC(C(N)=O)CC2)CCCCC1	-2	-3	2	3	1	.	.
CC(=O)Nc1cc(-c2ccc(F)cc2)cn2c(-c3ccc(F)cc3)cnc12	.	0	1	5	25*	15*	6
COc1cccc2sc(NN)nc12	33	-5	3	-2	-2	.	.
C=CCN1C(=O)C2(NC(=O)c3ccccc3N2)c2ccccc21 (stereo not drawn)	0	-17	-2	1	-1	.	.
Cc1ccc(N2C(=O)c3ccccc3C2=O)cc1	45	13	1	0	-3	.	.
COc1ccc(CCNC(=O)/C(C#N)=C2\N=C(NC(=O)c3ccco3)c3ccccc32)cc1	-5	4	1	-1	14*	-1	2
C=CCn1c(COc2cc(C)ccc2C(C)C)nnc1SCC(=O)c1c(N)n(C)c(=O)n(C)c1=O	0	7	2	3	9.7*	3	4
O=C(NC(=S)Nc1ccccc1Br)c1ccc2c(c1)OCO2	36	2	4	10	11*	-2	2
COCCN(C(=O)COC(=O)CC1CCCCC1)c1c(N)n(Cc2ccccc2)c(=O)[nH]c1=O	0	8	0	-1	-3	.	.
O=C(COc1ccc(Cl)cc1Cl)NC(=O)c1ccccc1	-2	-8	2	-3	10*	1	7
